Compound activity (PubChem BioAssay)
Hits are enriched below; roughly 1.2% of the tested compounds scored in any of these assays.
Rin1 Abl inh = blocks binding of human Rin1 to Abl; TR-FRET Rin1/Abl binding, biochemical; AID 588664; 360,000 tested, 0.4% active; inhibition, % at 7.35 µM; in the data active = inhibition above about 5%, passing the limit was not always enough
ASAP1 GAP inh = inhibitors of human ASAP1 ArfGAP activity | AID 624377 | Q9ULH1 | inhibition, % at 16.5 µM | 360,000 tested, 0.19% active | ASAP1-stimulated ARF1 GTP hydrolysis, GDP FP detection; in the data active = inhibition above about 25%;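 note: 0% = vehicle with enzyme and substrate and 100% = no enzyme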
GalR3 antag = human GalR3 antagonism; HEK293 GalR3-CNG cAMP membrane potential fluorescence; galR3 body fused to GalR1 C-terminus; 360,000 tested, 0.44% active; AID 651719; inhibition, % at 3 µM;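 active = inhibition above the screen-wide average plus 3 SD, cut at about 13% in these data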;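 note: forskolin and galanin both at EC90 stimulate the cells; cAMP rise reported by CNG channel membrane potential dye signal; 0% = forskolin plus galanin with DMSO and 100% = forskolin alone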
ARFGAP1 inh = rat ARFGAP1 inhibition. inhibition, % at 16.5 µM. 360,000 tested, 0.26% active. Arfgap1-stimulated ARF1 GTP hydrolysis, GDP FP detection;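 active = inhibition above a per-plate limit, mean inhibition of low control wells plus 3 SD, cut at about 25% in these data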;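 note: 0% = DMSO wells with enzyme and 100% = wells lacking Arfgap1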
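Assay system: purified rat His6-Arfgap1 residues 1-136 (GAP domain); Reagent: human Δ17 ARF1 bound to GTP; Dosing: 16.5 µM single point, 1.26% DMSO; Times: GTP hydrolysis reaction 2 h at 25 °C; Signal: FP, GDP Alexa 633 tracer displaced from anti-GDP antibody, 620/688 nm; Measure: % inhibition from polarization.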
GalR3 conf = confirmation of human galanin receptor 3 antagonists | shares compounds with GalR3 antag | HEK293 GalR3 CNG cAMP biosensor, membrane potential fluorescence; galR3 fused to GalR1 carboxy tail; challenged with forskolin and galanin at EC90 | inhibition, % at 3 µM | 1,600 tested, 59% active | AID 652245;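 active = inhibition above the primary screen's cutoff, the mean inhibition of all screened compounds plus 3 SD, cut at about 13% in these data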;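 note: 0% = forskolin plus galanin and 100% = forskolin alone with DMSO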
CNG parental = counter-screen for GalR3 antagonists: nonspecific agonists in parental HEK-CNG cells; shares compounds with GalR3 antag; AID 652268; HEK293-CNG parental cells, cAMP membrane potential fluorescence; normalised: DMSO wells 0%, forskolin wells 100%; activation, % at 3 µM; 1,600 tested, 10% active; in the data active = activation above about 1.3%
Starred values were filed as active, the others as inactive.

How did COc1ccc(Cn2ccnc2SCC(=O)Nc2ccccc2F)cc1 do in these assays?
Rin1 Abl inh: -2; ASAP1 GAP inh: 5; GalR3 antag: -1; ARFGAP1 inh: -4

How did COc1ccc(S(=O)(=O)N2CC=C(C(=O)NC3CCCC3)CC2)cc1 do in these assays?
Rin1 Abl inh: 3; ASAP1 GAP inh: 1; GalR3 antag: -2; ARFGAP1 inh: -22

How did CCOC(=O)CSc1ccc2nnc(-c3ccccc3)n2n1 do in these assays?
Rin1 Abl inh: -2; ASAP1 GAP inh: -4; GalR3 antag: -1; ARFGAP1 inh: 15

What do the screens show for `COC(=O)Cc1nnn2c1[C@@H](C)[C@@H](c1ccccc1Br)O[C@@H](C)C2`?
ASAP1 GAP inh: -3; GalR3 antag: -1; ARFGAP1 inh: 11

Results for CCCC(=O)OCCNc1cc(Sc2nccn2C)c2nonc2c1[N+](=O)[O-] ?
Rin1 Abl inh: -3; ASAP1 GAP inh: -1; GalR3 antag: 40*; ARFGAP1 inh: 10; GalR3 conf: 24*; CNG parental: 0

Results for COc1ccc(N(C(=O)c2snc(C(N)=O)c2N)C(C(=O)NC2CCCC2)c2ccco2)cc1 (stereo not given) ?
Rin1 Abl inh: -1; ASAP1 GAP inh: 11; GalR3 antag: 18*; ARFGAP1 inh: 4; GalR3 conf: 0; CNG parental: 0

What do the screens show for `CCOc1ccc(Oc2ccccc2NC(=O)CSCC(=O)Nc2cc(C)on2)cc1`?
Rin1 Abl inh: 1; ASAP1 GAP inh: 10; GalR3 antag: 40*; ARFGAP1 inh: 13; GalR3 conf: 73*; CNG parental: 0

Results for Cc1cc(/C=C2/SC(=S)N(c3cccc(Cl)c3)C2=O)c(C)n1-c1cccnc1 ?
Rin1 Abl inh: -3; ASAP1 GAP inh: 17; GalR3 antag: 90*; ARFGAP1 inh: 3; GalR3 conf: 15*; CNG parental: 0

What do the screens show for `CC(=O)NC1CCCCN(C)C1=O` (stereo not given)?
ASAP1 GAP inh: 1; GalR3 antag: -4; ARFGAP1 inh: 4

How did CN=C1SC(CC(=O)Nc2ccccc2F)C(=O)N1/N=C/c1ccc(O)c(OC)c1 (stereo not given) do in these assays?
Rin1 Abl inh: -3; ASAP1 GAP inh: 15; GalR3 antag: 22*; ARFGAP1 inh: -3; GalR3 conf: 15*; CNG parental: 0

What do the screens show for `OC1(c2ccc(OC(F)F)cc2)CSC(=Nc2cccnc2)N1C1CC1` (stereo not given)?
Rin1 Abl inh: -4; ASAP1 GAP inh: 2; GalR3 antag: 98*; ARFGAP1 inh: 3; GalR3 conf: -5; CNG parental: 0

How did C[C@H](NC(=O)C[C@@H]1C[C@@H]2c3cc(NC(=O)C4CCC4)ccc3O[C@@H]2[C@@H](CO)O1)c1ccccc1 do in these assays?
ASAP1 GAP inh: 2; GalR3 antag: -1; ARFGAP1 inh: -1

What do the screens show for `Cc1nn(C)c(C)c1CN(C)S(=O)(=O)c1ccc2ccccc2c1`?
Rin1 Abl inh: 1; ASAP1 GAP inh: 10; GalR3 antag: 110*; ARFGAP1 inh: 4; GalR3 conf: 116*; CNG parental: 0

How did COc1ccc(CCC(=O)OCC(=O)Nc2sccc2C(N)=O)cc1OC do in these assays?
Rin1 Abl inh: 1; ASAP1 GAP inh: -11; GalR3 antag: 99*; ARFGAP1 inh: -12; GalR3 conf: 92*; CNG parental: 0

Results for COc1ccc(OCc2nnc(SCC(=O)NC3CC4CCC3C4)o2)cc1 (stereo not given) ?
Rin1 Abl inh: 0; ASAP1 GAP inh: -15; GalR3 antag: -9; ARFGAP1 inh: -1

How did CCCCc1c(C)nc(Nc2ccc(OC)cc2)[nH]c1=O do in these assays?
Rin1 Abl inh: 2; ASAP1 GAP inh: -3; GalR3 antag: 28*; ARFGAP1 inh: -14; GalR3 conf: -2; CNG parental: 0

What do the screens show for `C#Cc1ccc(NC(=O)C2(C)CCN2C(=O)Cc2ccc(C(C)C)cc2)cc1` (stereo not given)?
Rin1 Abl inh: 2; ASAP1 GAP inh: 7; GalR3 antag: 84*; ARFGAP1 inh: -5; GalR3 conf: 92*; CNG parental: 0

What do the screens show for `Cc1ccc(S(=O)(=O)NCc2ccncc2)cc1`?
Rin1 Abl inh: 0; ASAP1 GAP inh: 5; GalR3 antag: 22*; ARFGAP1 inh: -2; GalR3 conf: 74*; CNG parental: 0

How did Cc1c(C(=O)OCC(C)C)[nH]c2c1C(=O)CC(c1ccco1)C2 (stereo not given) do in these assays?
Rin1 Abl inh: -1; ASAP1 GAP inh: 13; GalR3 antag: 17*; ARFGAP1 inh: 3; GalR3 conf: 3; CNG parental: 2.5*

How did COc1nc(Nc2cccc(F)c2)nc(OC)n1 do in these assays?
Rin1 Abl inh: 3; ASAP1 GAP inh: 5; GalR3 antag: -11; ARFGAP1 inh: 2

What do the screens show for `N#Cc1cc(F)cc(OCCCN2CCC(C(O)(c3ccccc3)c3ccccc3)CC2)c1`?
ASAP1 GAP inh: 6; GalR3 antag: -4; ARFGAP1 inh: 13

How did Cc1noc(C)c1S(=O)(=O)N(C)C[C@@H]1OCc2cnnn2CCCC(=O)N([C@@H](C)CO)C[C@@H]1C do in these assays?
ASAP1 GAP inh: 3; GalR3 antag: 2; ARFGAP1 inh: 4

What do the screens show for `CCOC(=O)C1=C(C(=O)OCC)C2N(Cc3ccc(C#N)cc3)c3ccccc3[C@@]23C[C@@H](C(=O)OC)N(S(=O)(=O)c2ccc(C#N)cc2)C3=N1` (stereo not given in full)?
ASAP1 GAP inh: 3; GalR3 antag: -5; ARFGAP1 inh: 6

What do the screens show for `CC(C)CC[n+]1ccccc1/C=C/c1ccc(N(C)C)cc1`?
Rin1 Abl inh: -18; ASAP1 GAP inh: 12; GalR3 antag: 31*; ARFGAP1 inh: 6; GalR3 conf: 47*; CNG parental: 16*

Results for O=C(CSc1nnc(-c2ccco2)c(-c2ccco2)n1)c1ccccc1 ?
Rin1 Abl inh: -1; ASAP1 GAP inh: -5; GalR3 antag: 13*; ARFGAP1 inh: -19; GalR3 conf: 2; CNG parental: 0

How did COc1ccc(NC(=O)Cn2cnc3ccccc3c2=O)cc1OC do in these assays?
Rin1 Abl inh: 4; ASAP1 GAP inh: -10; GalR3 antag: -7; ARFGAP1 inh: 8

How did COc1cc(C=O)cc(OC)c1OS(=O)(=O)c1ccc(NC(C)=O)cc1 do in these assays?
Rin1 Abl inh: -3; ASAP1 GAP inh: 7; GalR3 antag: -4; ARFGAP1 inh: -8
